How the values were obtained:
Homo sapiens [1] = species: Homo sapiens; assay: Selectivity ratio of IC50 for human CYP11B1 to IC50 for human CYP11B2
Method in brief: (§1)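 Whole-cell assay in V79MZ (Chinese hamster lung fibroblast) cells stably expressing human CYP11B2; a parallel line stably expressing human CYP11B1 gives the counter-target IC50. Selectivity is expressed as the CYP11B1/CYP11B2 IC50 ratio.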

[2] = target: T1, Cytochrome P450 11B2, mitochondrial (Homo sapiens, UniProt P19099); assay: Inhibition of human CYP11B2 expressed in NCI-H295R cells assessed as reduction in aldosterone formation; format: cell-based
T1 sequence (P19099 whole entry): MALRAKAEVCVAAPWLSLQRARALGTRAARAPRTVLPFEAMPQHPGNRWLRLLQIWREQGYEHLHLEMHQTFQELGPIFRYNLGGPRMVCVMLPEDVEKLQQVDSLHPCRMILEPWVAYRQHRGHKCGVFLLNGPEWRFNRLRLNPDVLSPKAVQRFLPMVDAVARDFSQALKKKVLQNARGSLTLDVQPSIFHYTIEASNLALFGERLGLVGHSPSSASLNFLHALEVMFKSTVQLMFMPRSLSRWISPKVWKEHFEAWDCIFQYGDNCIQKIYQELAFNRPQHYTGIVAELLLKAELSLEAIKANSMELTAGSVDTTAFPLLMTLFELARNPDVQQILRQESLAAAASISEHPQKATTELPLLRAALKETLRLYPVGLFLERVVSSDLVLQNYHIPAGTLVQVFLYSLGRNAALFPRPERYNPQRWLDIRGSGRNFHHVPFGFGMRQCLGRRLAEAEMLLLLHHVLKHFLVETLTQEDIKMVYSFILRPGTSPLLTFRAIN

[3] = target: T1, Cytochrome P450 11B2, mitochondrial; assay: Inhibition of human aldosterone synthase expressed in V79 MZ cells; format: cell-based, V79MZ; method in brief: as §1
Rattus norvegicus [4] = assay: Decrease in myocardial fibrosis in SHR rat at 1.2 mg/kg/day, po; settings: Myocardium, read-out: INH
[5] = target: T1, Cytochrome P450 11B2, mitochondrial; assay: Inhibition of human aldosterone synthase by cell based assay
[6] = target: T1, Cytochrome P450 11B2, mitochondrial; assay: Inhibition of human aldosterone synthase
[7] = target: T2, Cytochrome P450 11B1, mitochondrial (Homo sapiens, UniProt P15538); assay: Inhibition of human CYP11B1 expressed in NCI-H295R cells at 100 nM; format: cell-based
T2 sequence (P15538 whole entry): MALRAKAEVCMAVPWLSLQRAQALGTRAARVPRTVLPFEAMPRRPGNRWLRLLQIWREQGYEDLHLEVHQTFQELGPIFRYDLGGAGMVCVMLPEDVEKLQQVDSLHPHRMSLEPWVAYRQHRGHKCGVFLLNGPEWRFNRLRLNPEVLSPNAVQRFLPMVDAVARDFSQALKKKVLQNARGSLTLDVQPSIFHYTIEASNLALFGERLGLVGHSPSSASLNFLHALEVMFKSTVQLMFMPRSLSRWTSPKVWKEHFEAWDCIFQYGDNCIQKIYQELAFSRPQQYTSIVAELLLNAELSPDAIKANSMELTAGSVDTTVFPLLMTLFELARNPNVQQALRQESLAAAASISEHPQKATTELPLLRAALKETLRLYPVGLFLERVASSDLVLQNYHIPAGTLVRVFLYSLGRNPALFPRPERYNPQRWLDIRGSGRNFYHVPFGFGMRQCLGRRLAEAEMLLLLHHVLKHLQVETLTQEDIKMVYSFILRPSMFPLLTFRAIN

[8] = target: T3, Cytochrome P450 11B2, mitochondrial (Rattus norvegicus, UniProt P30099); assay: Inhibition of aldosterone synthase in rat adrenal assessed as decrease in aldosterone level at 100 uM
T3 sequence (P30099 whole entry): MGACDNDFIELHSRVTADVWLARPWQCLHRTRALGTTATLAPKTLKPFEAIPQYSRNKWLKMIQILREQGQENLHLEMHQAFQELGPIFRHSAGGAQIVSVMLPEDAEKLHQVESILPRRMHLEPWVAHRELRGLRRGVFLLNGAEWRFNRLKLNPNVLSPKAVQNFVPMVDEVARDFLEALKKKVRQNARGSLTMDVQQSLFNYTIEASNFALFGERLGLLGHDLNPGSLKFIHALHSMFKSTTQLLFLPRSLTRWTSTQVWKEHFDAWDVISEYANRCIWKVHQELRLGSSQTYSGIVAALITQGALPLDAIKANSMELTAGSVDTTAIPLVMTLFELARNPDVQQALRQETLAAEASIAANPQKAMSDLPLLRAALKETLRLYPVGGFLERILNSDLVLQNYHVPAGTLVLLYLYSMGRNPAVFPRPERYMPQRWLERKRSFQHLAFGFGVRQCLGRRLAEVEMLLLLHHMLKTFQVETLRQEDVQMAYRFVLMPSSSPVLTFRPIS

[9] = target: T3, Cytochrome P450 11B2, mitochondrial; assay: Inhibition of aldosterone synthase in rat adrenal assessed as decrease in 18-OH-corticosterone level at 100 uM
Homo sapiens [10] = species: Homo sapiens; assay: Increase in aldosterone level in primary aldosteronism patient plasma at 50 mg, bid for 31 days; format: functional
Homo sapiens [11] = species: Homo sapiens; assay: Increase in aldosterone level in sodium depleted healthy human urine; format: functional
Homo sapiens [12] = species: Homo sapiens; assay: Decrease in diastolic blood pressure in hypertension patient at 50 mg, bid for 8 weeks; format: functional, Artery
Homo sapiens [13] = species: Homo sapiens; assay: Increase in aldosterone level in sodium depleted healthy human plasma; format: functional
[14] = target: T1, Cytochrome P450 11B2, mitochondrial; assay: Inhibition of human aldosterone synthase in homogenized rat glomerulosa tissue
[15] = target: T1, Cytochrome P450 11B2, mitochondrial; assay: Inhibition of human aldosterone synthase expressed in V79 MZ cells assessed as inhibition of aldosterone synthesis; format: cell-based, V79MZ
Rattus norvegicus [16] = assay: Decrease in aldosterone level Wistar rat plasma at 4 mg/kg, po measured after 2 hrs by radioimmunoassay; format: functional
[17] = target: T1, Cytochrome P450 11B2, mitochondrial; assay: Inhibition of human CYP11B2 expressed in G402 cells; format: cell-based, G-402
Cytochrome P450 1A2 = target: T4, Cytochrome P450 1A2 (Homo sapiens, UniProt P05177); assay: Inhibition of CYP1A2 (unknown origin); format: ADME
T4 sequence (P05177 whole entry): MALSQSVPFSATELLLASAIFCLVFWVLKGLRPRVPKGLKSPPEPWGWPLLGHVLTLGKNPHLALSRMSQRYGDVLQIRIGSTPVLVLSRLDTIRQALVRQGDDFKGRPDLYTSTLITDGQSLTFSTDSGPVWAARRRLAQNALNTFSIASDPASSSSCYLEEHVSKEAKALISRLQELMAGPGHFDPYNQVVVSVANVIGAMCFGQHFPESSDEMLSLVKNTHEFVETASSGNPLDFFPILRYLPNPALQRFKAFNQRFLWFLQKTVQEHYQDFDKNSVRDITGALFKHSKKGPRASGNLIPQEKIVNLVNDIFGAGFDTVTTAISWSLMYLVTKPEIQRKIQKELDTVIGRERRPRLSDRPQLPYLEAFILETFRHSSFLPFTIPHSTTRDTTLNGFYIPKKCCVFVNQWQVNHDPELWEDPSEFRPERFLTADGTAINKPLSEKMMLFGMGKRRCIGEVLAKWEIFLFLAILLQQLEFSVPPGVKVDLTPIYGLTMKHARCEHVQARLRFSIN

Rattus norvegicus [18] = assay: Decrease in corticosterone level Wistar rat plasma at 4 mg/kg, po measured after 2 hrs by radioimmunoassay; format: functional
[19] = Tmax in sodium depleted healthy human; settings: in vivo
[20] = Elimination half life in sodium depleted healthy human; settings: in vivo

**Q.** For `CC(O)c1c(F)cncc1-c1cc2cc(Cl)c(F)cc2o1` (stereo not drawn), which Ratio IC50 (Homo sapiens [1]) is on record?
**A.** 427

**Q.** What about the IC50 [2] of the same molecule?
**A.** 2.5 nM

**Q.** Which Ratio IC50 (Homo sapiens [1]) does the source give for `Cc1cncc(-c2cc3n(n2)CCC(=O)N3)c1` here?
**A.** 128

**Q.** And the IC50 [3]?
**A.** 2.2 nM

**Q.** With `N#Cc1ccc([C@H]2CCCc3cncn32)cc1` [DEXFADROSTAT] as the molecule, how does the inhibition in vivo at 1.2 mg/kg/day (Rattus norvegicus [4]) read?
**A.** 50%

**Q.** Which Ratio IC50 (Homo sapiens [1]) does the source give for `Oc1ccc2c(c1)CC(Cc1ccncc1)C2` (stereo not drawn) here?
**A.** < 5

**Q.** And the IC50 [5]?
**A.** 59 nM

**Q.** For `CCOC(=O)c1cncn1C1c2ccccc2C(=O)OC1(C)C` (stereo not drawn), which IC50 [6] is on record?
**A.** 3 nM

**Q.** What about the inhibition at 0.1 µM [7] of the same molecule?
**A.** 94%

**Q.** With `CCS(=O)(=O)N(Cc1cncc(-c2cccc(Cl)c2Cl)c1)C1CC1` as the molecule, how does the IC50 [2] read?
**A.** 5 nM

**Q.** For `CC(=O)S[C@@H]1CC2=CC(=O)C=C[C@]2(C)[C@H]2CC[C@@]3(C)[C@@H]([C@@H]4C[C@@H]4[C@@]34CCC(=O)O4)[C@H]12` [MESPIRENONE], which inhibition at 100 µM [8] is on record?
**A.** > 40%

**Q.** And the inhibition at 100 µM [9]?
**A.** > 40%

**Q.** For `COc1cccc2c1CCC1C(c3cnc[nH]3)C21` (stereo not drawn), which Ratio IC50 (Homo sapiens [1]) is on record?
**A.** 2

**Q.** What about the IC50 [5] of the same molecule?
**A.** 41 nM

**Q.** What does the source list for `COC(=O)[C@@H]1CC2=CC(=O)CC[C@]2(C)[C@@]23O[C@@H]2C[C@@]2(C)[C@@H](CC[C@@]24CCC(=O)O4)[C@H]13` [EPLERENONE]?
**A.** Activity (Homo sapiens [10]): 89%; Activity (Homo sapiens [11]): 88%; Activity (Homo sapiens [12]): -7.9 mmHg; Activity (Homo sapiens [13]): 38%

**Q.** Which IC50 [14] does the source give for `c1ccc2c(-c3cccc4cncn34)cccc2c1` here?
**A.** 50 nM

**Q.** For `CN[C@@H]1C[C@H]2O[C@@](C)([C@@H]1OC)n1c3ccccc3c3c4c(c5c6ccccc6n2c5c31)C(=O)NC4` [STAUROSPORINE], which IC50 [15] is on record?
**A.** 11 nM

**Q.** For `CSc1ccc(C2CCCn3cncc32)cc1` (stereo not drawn), which inhibition in vivo at 4 mg/kg (Rattus norvegicus [16]) is on record?
**A.** 62%

**Q.** With `Cn1c(-c2cncc3ccccc23)nc2ccc(F)c(F)c21` as the molecule, how does the Ratio IC50 (Homo sapiens [1]) read?
**A.** > 1000

**Q.** With `CC1(C)c2cc(Cl)ccc2C(=O)N1c1cncc(C2CCCN(S(C)(=O)=O)C2)n1` (stereo not drawn) as the molecule, how does the Ratio IC50 (Homo sapiens [1]) read?
**A.** 589

**Q.** And the IC50 [17]?
**A.** 2.8 nM

**Q.** With `c1cncc(C2CCCCCCC2)c1` as the molecule, how does the Ratio IC50 (Homo sapiens [1]) read?
**A.** 50

**Q.** What about the IC50 (Cytochrome P450 1A2) of the same molecule?
**A.** > 100000 nM

**Q.** With `N#Cc1ccc2c(c1)C1(CCC2)OCCn2cncc21` (stereo not drawn) as the molecule, how does the inhibition in vivo at 4 mg/kg (Rattus norvegicus [18]) read?
**A.** 15%

**Q.** And the inhibition in vivo at 4 mg/kg (Rattus norvegicus [16])?
**A.** 82%

**Q.** For `Cc1ccncc1-c1cc(F)c2c(c1)CCc1nnc(C)n1-2`, which Ratio IC50 (Homo sapiens [1]) is on record?
**A.** 421

**Q.** Which IC50 [2] does the source give for `Cn1c(=O)oc2cc(-c3cncc(C(O)C(F)(F)F)c3)ccc21` (stereo not drawn) here?
**A.** 1.4 nM

**Q.** For `CCS(=O)(=O)NCc1cncc(-c2c(C)c3ccccc3n2C)c1`, which Ratio IC50 (Homo sapiens [1]) is on record?
**A.** 322

**Q.** Which results are given for `N#Cc1ccc([C@H]2CCc3cncn32)c(F)c1` [OSILODROSTAT]?
**A.** Tmax [19]: 1 h; half-life [20]: 4 h

Reference: ChEMBL document CHEMBL3352462, “Aldosterone synthase inhibitors as promising treatments for mineralocorticoid dependent cardiovascular and renal diseases” (J Med Chem, 2014)
